Assay outcomes deposited in PubChem BioAssay by The Scripps Research Institute Molecular Screening Center.
Shown are actives, neighbours in structure and some others; about 4.2% of the full set was active somewhere.
OX1R antag-1 – antagonists of human orexin 1 receptor. O43613. CHO/OX1R cells, Fluo-8 calcium fluorescence, orexin A. inhibition, % at 5 µM. 330,000 tested, 0.43% active. AID 434989;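 active = inhibition above its plate's threshold, mean inhibition of all tested compounds on the plate plus 3 SD, cut at about 37% in these data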;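 also: 0% = orexin A challenge wells and 100% = SB-334867-A antagonist wells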
Target sequence (O43613 whole entry, looked up): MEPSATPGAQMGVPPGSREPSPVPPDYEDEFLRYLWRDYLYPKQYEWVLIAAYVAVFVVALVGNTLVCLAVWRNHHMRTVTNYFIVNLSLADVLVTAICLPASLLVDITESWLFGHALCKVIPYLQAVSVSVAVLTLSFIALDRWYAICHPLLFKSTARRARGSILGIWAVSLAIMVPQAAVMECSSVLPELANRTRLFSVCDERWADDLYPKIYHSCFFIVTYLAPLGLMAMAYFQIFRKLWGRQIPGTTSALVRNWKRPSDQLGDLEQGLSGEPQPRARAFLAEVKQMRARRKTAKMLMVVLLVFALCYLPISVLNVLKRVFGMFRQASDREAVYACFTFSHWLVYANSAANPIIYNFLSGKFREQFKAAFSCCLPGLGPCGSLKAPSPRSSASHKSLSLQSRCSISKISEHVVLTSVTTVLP
TAAR1 ag – human TAAR1 agonism; activation, % at 3 µM; AID 624467; CHO RD-HGA16 TAAR1, Fluo-8 calcium fluorescence; vehicle wells 0%, saturating PEA agonist 100%; Q96RJ0; 360,000 tested, 0.99% active;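 active = activation above the mean activation of all test compounds in the run plus 3 SD, cut at about 38% in these data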
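Test system: RD-HGA16 (CHO) cells co-expressing Gα16 and hTAAR1 / Benchmarks: DMSO vehicle as 0%, PEA at EC100 as 100% / Repeats: no replicates (n 1) / Measure: % activation from peak over basal fluorescence ratio, DMSO-to-PEA scaled / Timing: 17-24 h plating, Fluo-8 75 min 37 °C, 30 min RT / Technique: kinetic Fluo-8 calcium fluorescence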
OX1R antag-2 – blocks the human orexin 1 receptor; O43613; OX1R-expressing cells, FRET antagonist read-out; inhibition, % at 6.6 µM; 330,000 tested, 1.8% active; AID 485270; in the data active = inhibition mostly above about 38%, no sharp cut-off; inactive = mostly below about 40%;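 also: 0% = agonist challenge alone and 100% = reference antagonist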
CHO parental Ca – counter-screen: ATP calcium response change in parental CHO cells. 330,000 tested, 0.63% active. parental CHO-K1, ATP-induced calcium, Fluo-8 fluorescence. inhibition, % at 5.6 µM. AID 463079;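 active = inhibition above that plate's mean sample inhibition plus 3 SD, cut at about 26% in these data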;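 also: 0% = ATP-challenged DMSO wells and 100% = DMSO wells without ATP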
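Assay system: untransfected parental CHO cell line. Also added: ATP agonist challenge. Dosing: one dose, 5.6 µM nominal. Measured by: Fluo-8 fluorescence. Read-out: % inhibition. Benchmarks: ATP wells versus no-ATP DMSO wells. Repeats: no replicates.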
TAAR1 antagonist – human TAAR1 antagonism; Q96RJ0; CHO RD-HGA16 TAAR1, Fluo-8 calcium fluorescence, antagonist; inhibition, % at 3 µM; 360,000 tested, 1.5% active; AID 624466;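 active = inhibition above a per-plate cutoff, the mean inhibition of test compounds on that plate plus 3 SD, cut at about 49% in these data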;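 also: 0% = DMSO plus EC80 beta-PEA response and 100% = DMSO alone without agonist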
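Test system: hTAAR1-expressing CHO RD-HGA16 cells, Gα16-coupled; Probe or stimulus: EC80 β-phenethylamine stimulus; Compound dosing: single nominal final test compound concentration of 3 µM; Timing: 140 s kinetic read after compound, 140 s after agonist; Signal: Fluo-8 calcium-sensitive fluorescence; Measure: % inhibition of agonist calcium response; Controls: DMSO and EC80 PEA controls.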
GalR3 antagonist – blocks the human galanin receptor 3 | O60755 | HEK293 GalR3-CNG cAMP membrane potential fluorescence; galR3 body fused to GalR1 C-terminus | inhibition, % at 3 µM | 360,000 tested, 0.44% active | AID 651719;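 active = inhibition above the screen-wide average plus 3 SD, cut at about 13% in these data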;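 also: forskolin and galanin both at EC90 stimulate the cells; cAMP rise reported by CNG channel membrane potential dye signal; 0% = forskolin plus galanin with DMSO and 100% = forskolin alone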
Target sequence (O60755 1-299 limits assumed): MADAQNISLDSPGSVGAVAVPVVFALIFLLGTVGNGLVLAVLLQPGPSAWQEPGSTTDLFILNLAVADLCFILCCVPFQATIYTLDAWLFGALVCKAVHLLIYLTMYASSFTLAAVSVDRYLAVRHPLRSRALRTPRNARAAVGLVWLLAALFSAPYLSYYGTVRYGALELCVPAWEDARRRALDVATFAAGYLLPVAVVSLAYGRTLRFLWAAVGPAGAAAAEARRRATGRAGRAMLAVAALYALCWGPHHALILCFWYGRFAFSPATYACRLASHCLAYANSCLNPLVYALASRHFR
* marks the source's active call; other numbers are inactive results; / = no result shown.

SMILES	OX1R antag-1	TAAR1 ag	OX1R antag-2	CHO parental Ca	TAAR1 antagonist	GalR3 antagonist
COc1cc(/C=C2\SC(=S)N(CCC(=O)Nc3ccccn3)C2=O)cc(OC)c1OC	-37.5	12.9	10.3	-25.4	43.9	-9.3
CC[C@@H](C)[C@H](CN[C@H](CNC)C(C)C)NC[C@@H](C)c1ccc(CC(C)C)cc1	-16.5	13.7	23.6	-2.9	16.6	-4.9
COc1ccc(Br)cc1C=NNS(=O)(=O)c1ccc(C)cc1	/	0.2	/	/	-12.1	-2.3
O=C(COc1ccccc1/C=C1\SC(=S)NC1=O)Nc1ccc(F)cc1	16.8	-0.7	57.2*	10.9	41.3	-6.4
COC(=O)[C@]12CCCCC=C1N(Cc1cccc3ccccc13)C(=O)[C@H](CC(=O)N1CCSCC1)C2	/	12.0	/	/	52.5*	-5.2
O=C(c1ccc([N+](=O)[O-])s1)N1CCCc2ccccc21	-6.5	-6.2	67.4*	-8.6	17.7	-7.2
Cc1ccc2c(c1)=C(c1sc(N(C)c3ccc(O)cc3)nc1O)C(=O)N=2	-5.5	3.1	26.0	1.0	11.5	-9.9
COc1ccc(N(C)S(=O)(=O)c2cccc(C(=O)Nc3nnc(C)s3)c2)cc1	-13.9	0.6	0.3	6.8	-8.8	-5.4
CCCC(NS(=O)(=O)c1ccc(C)cc1)C(=O)O (configuration not stated)	-23.9	2.4	15.9	-7.4	8.7	-5.9
O=C(/C=C/c1ccco1)Nc1ccc(Oc2ccc(Cl)cc2)cc1	10.8	9.8	65.7	16.6	78.1*	-4.7
O=C(NC1CCCCC1)c1cccc2c1C(=O)c1ccc(N3CCCC3)cc1S2(=O)=O	20.0	30.3	33.9	-6.1	59.1*	-0.9
COC(=O)C(Cc1ccc(OC(=O)c2ccc(C)cc2)cc1)N1Cc2ccccc2C1=O (configuration not stated)	24.4	/	21.7	43.6*	/	/
O=C(Nc1cc(Cl)cc(Cl)c1)c1ccc(Cn2c(=O)[nH]c3ccsc3c2=O)cc1	-2.1	/	6.0	-11.6	/	/
CCC(=O)N1CCC2(CC1)Oc1ccc(Cl)cc1C(=O)C21CC(c2ccccc2)=NO1 (configuration not stated)	-4.5	24.9	29.3	-6.1	53.9*	-7.5
CCOC(=O)N/N=C/c1c(F)cccc1F	3.7	0.0	2.7	-4.1	-2.1	-2.3
CC(=O)N1CCN(c2ccc([N+](=O)[O-])c(NCC3CCCO3)c2)CC1 (configuration not stated)	-9.4	5.7	78.5*	-13.5	-0.2	-5.9
CN1C(=O)c2ccc(N3CCCC3)cc2C1=O	-14.9	4.2	26.1	-10.6	-11.9	-0.3
Cc1ccn2cc(CNS(=O)(=O)c3ccc(Cl)s3)nc2c1	-19.9	1.2	1.9	-16.7	11.0	/
CC(C)CNC(=S)N1CCC(c2nc(-c3ccc(F)cc3)no2)CC1	19.1	-1.0	21.4	47.7*	23.2	-1.9
CCOC(=O)/C(=C/C=C1\Sc2ccccc2N1CC)C(C)=O	29.9	/	40.5	28.1*	/	/
CCOC(=O)C1(C)CCN1C(=O)c1cc(OC)c(OC)c(OC)c1 (configuration not stated)	/	0.4	/	/	-5.0	0.2
COc1cc(/C=N/NC(=O)CN(CCc2ccccc2)S(=O)(=O)c2ccc(NC(C)=O)cc2)cc(OC)c1OC	-32.2	1.2	6.4	-26.0	14.3	4.5
CCOCCCNC(=O)c1ccccc1SCC	-12.9	8.8	3.0	-8.3	-9.3	-0.2
CC1(C(=O)NCc2ccc(C(F)(F)F)cc2)CCN1Cc1ccccc1OC(F)F (configuration not stated)	/	9.5	/	/	55.6*	-8.8
COc1ccc(C(C(=O)NCc2ccccc2)N(Cc2ccco2)C(=O)c2snc(C(N)=O)c2N)cc1 (configuration not stated)	-11.4	17.1	22.9	-2.8	63.8*	-3.9
SMILES	OX1R antag-1	TAAR1 ag	OX1R antag-2	CHO parental Ca	TAAR1 antagonist	GalR3 antagonist
O=C(c1ccc([N+](=O)[O-])cc1)N1CCN(C(=O)c2cccs2)CC1	-10.4	4.1	49.7*	-5.1	7.4	-4.5
Cc1ccc(S(=O)(=O)N2CCC[C@H]2C(=O)Nc2ccccc2C)cc1	6.9	0.8	47.5*	-20.3	-13.5	-4.7
COc1cc(Cl)ccc1OCc1cc(C(=O)NCC(C)c2ccccc2)no1 (configuration not stated)	-37.8	4.0	14.3	-26.9	10.8	-5.5
CCn1c(NCc2ccccc2Cl)nc2ccccc21	-24.5	3.1	22.7	1.7	-15.4	-2.4
Cc1cc(C)c2oc(=O)cc(CN3CCN(Cc4ccc5c(c4)OCO5)CC3)c2c1	/	6.1	/	/	2.6	0.1
CC(=O)N1CCN(S(=O)(=O)c2cccc(C(=O)NNC(=O)COc3ccc(Cl)cc3C)c2)CC1	-8.2	/	11.1	-6.5	/	/
CN(c1ccccc1)S(=O)(=O)c1ccc(NC(=O)c2ccc(-c3ccccc3)cc2)cc1	29.5	5.6	25.9	9.2	12.4	-2.1
N#Cc1ccccc1NC(=O)CSc1nnc(-c2ccccc2O)n1-c1ccccc1	9.5	11.2	42.5*	-15.1	22.4	-1.6
CCOC(=O)c1sc(NC(=O)Nc2ccc(Cl)cc2)cc1C	66.7*	12.9	86.2*	79.0*	82.5*	-2.2
C=CCn1c2ccccc2c2nnc(SCCCn3c(=O)[nH]c4ccccc43)nc21	/	9.8	/	/	56.0*	7.5
CCOC(=O)Cc1cc(=O)n2[nH]c(C)cc2n1	-3.0	4.2	-4.2	0.2	6.6	-0.3
CN1CC(=O)N2C(c3cccc([N+](=O)[O-])c3)c3[nH]c4ccccc4c3C[C@H]2C1=O (some centres not stated)	-5.9	2.5	12.4	0.0	3.4	-10.4
CC1Cc2ccccc2N1C(=O)C1CCCN(S(=O)(=O)c2cccc3cccnc23)C1 (configuration not stated)	-5.7	2.8	58.1*	-16.9	3.0	-1.5
O=C(Nc1ccc(F)cc1)C(c1cc2ccccc2o1)N1CCN(CC(=O)N2CCCC2)CC1 (configuration not stated)	/	1.1	/	/	10.3	-7.9
COc1ccc(C2=NOC(Cn3nc(-c4ccccc4)cc3C(=O)NCc3ccccc3OC)C2)cc1 (configuration not stated)	29.1	6.8	6.0	11.9	33.8	-0.4
COc1cc2c(cc1NC(=O)C(c1ccccc1)c1ccccc1)CCCC2	36.2	9.7	20.6	32.5*	15.9	-2.5
O=C1CCCN1CCCNc1nc(NCc2cccs2)nc2ccsc12	/	92.4*	/	/	98.8*	-8.8
CN(c1cccc(Cl)c1)S(=O)(=O)c1cccc(C(=O)Nc2nc3ccccc3[nH]2)c1	5.0	12.1	51.6	-7.0	61.0*	-8.1
O=C(Nc1ccccc1F)C1CCN(C(=O)NC2CCCCC2)CC1	-10.7	-1.4	32.2	-7.6	9.6	-6.5
